Results from ChEMBL document CHEMBL1649062, “Integration of lead optimization with crystallography for a membrane-bound ion channel target: discovery of a new class of AMPA receptor positive allosteric modulators” (J Med Chem, 2011).
pEC50, pIC50: −log10 of the molar value. Values after ≈ are worked out from the molar mass of the structure shown.

What was measured:
[1] = Distribution coefficient, log D of the compound; type: physicochemical; details: octanol/water
[2] = Clearance in rat at 3 mg/kg, po; type: ADME, organism-based; parameters: dose 3 mg/kg, route oral; details: in vivo
In short: (§1)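 Rats dosed orally at 3 mg/kg; blood sampled via the hepatic portal vein and heart. Estimated clearance derived from in vivo hepatic extraction, taking rat liver blood flow as 85 (mL/min)/kg.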

[3] = Apparent permeability of the compound; type: ADME; details: not told
In short: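 Artificial membrane permeability: donor holds 10 mM sample in pH 7.05 phosphate buffer with 0.5% hydroxypropylcyclodextrin. Membrane is 1.8% phosphatidylcholine and 1% cholesterol in decane. Donor and acceptor concentrations measured by LCMS after 3 h at room temperature; permeability expressed in nm/s.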

[4] = Inhibition of human CYP450 by fluorescence assay; type: ADME
In short: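 Recombinant human CYP1A2, 2C9, 2C19, 2D6 and 3A4 bactosomes (0.1 mg/mL protein) preincubated 10 min at 37 °C in 50 mM potassium phosphate pH 7.4 with test compound (0.1–10 μM, methanol 3–4.5% final) and fluorogenic probe: ethoxyresorufin 0.5 μM (1A2), FCA 50 μM (2C9), BMC 10 μM (2C19), MMC 10 μM (2D6), DEF 1 μM or 7-BQ 25 μM (3A4). NADPH-regenerating system added; fluorescent metabolite read 10 min; rate as % control; IC50 fitted; triplicate.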

Brain = experiment: Brain tissue binding in rat at 3 mg/kg, po; type: ADME, organism-based; parameters: dose 3 mg/kg, route oral; details: in vivo
Glutamate receptor 2 [5] = target: T1, Glutamate receptor 2 (Homo sapiens, UniProt P42262); experiment: Allosteric modulation of human recombinant GluA2 receptor flip isoform expressed in HEK293 cells assessed as potentiation of glutamate-induced calcium influx by Fluo-4/FLIPR method relative to cyclothiazide; type: cell-based
T1 sequence (P42262 whole entry, canonical isoform): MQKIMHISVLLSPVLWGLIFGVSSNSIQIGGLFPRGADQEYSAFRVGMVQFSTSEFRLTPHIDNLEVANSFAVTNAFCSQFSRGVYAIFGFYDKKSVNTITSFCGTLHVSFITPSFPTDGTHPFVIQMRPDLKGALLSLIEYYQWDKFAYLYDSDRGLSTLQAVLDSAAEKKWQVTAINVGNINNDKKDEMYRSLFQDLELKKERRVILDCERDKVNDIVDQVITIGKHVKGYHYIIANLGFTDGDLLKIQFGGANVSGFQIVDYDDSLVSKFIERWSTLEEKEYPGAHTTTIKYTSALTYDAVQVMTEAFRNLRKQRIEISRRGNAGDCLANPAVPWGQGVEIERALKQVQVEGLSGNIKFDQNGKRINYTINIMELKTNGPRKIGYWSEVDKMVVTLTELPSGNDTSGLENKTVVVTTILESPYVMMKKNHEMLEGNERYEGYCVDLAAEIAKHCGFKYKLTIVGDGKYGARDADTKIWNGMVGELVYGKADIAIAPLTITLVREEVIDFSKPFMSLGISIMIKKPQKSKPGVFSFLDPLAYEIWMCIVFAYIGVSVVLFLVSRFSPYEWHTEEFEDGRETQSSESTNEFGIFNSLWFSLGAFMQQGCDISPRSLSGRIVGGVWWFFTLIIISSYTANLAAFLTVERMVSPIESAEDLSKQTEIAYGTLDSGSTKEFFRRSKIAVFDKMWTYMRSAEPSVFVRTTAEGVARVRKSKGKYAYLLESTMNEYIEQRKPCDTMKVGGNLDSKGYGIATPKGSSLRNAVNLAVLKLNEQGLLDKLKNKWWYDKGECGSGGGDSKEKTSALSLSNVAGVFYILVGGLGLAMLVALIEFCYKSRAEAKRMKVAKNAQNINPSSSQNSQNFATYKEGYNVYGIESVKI
In short: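 Stable GluA2 flip (unedited) cells seeded to confluence 2-3 days before assay; washed in HEPES buffer (145 NaCl, 5 KCl, 2 CaCl2, 1 MgCl2, 5.5 glucose, pH 7.3), loaded with 2 μM Fluo4-AM 60 min at room temperature. FLIPR dual addition: compound 5 min before 100 μM glutamate; fluorescence rise expressed against maximal cyclothiazide response, fitted pEC50 and Asym max; n ≥ 3.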

Glutamate receptor 2 [6] = target: T1, Glutamate receptor 2; experiment: Allosteric modulation of human recombinant GluA2 receptor flip isoform expressed in HEK293 cells assessed as potentiation of glutamate-induced calcium influx by Fluo-4/FLIPR method; type: cell-based
In short: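 Stable GluA2 flip (unedited) cell line grown in DMEM/F12 with 10% FBS and seeded to confluence 2-3 days before use. Cells washed in HEPES buffer (pH 7.3) and loaded with 2 μM Fluo-4 AM for 60 min at room temperature. On FLIPR, compound was added 5 min before 100 μM glutamate. pEC50 and asymptotic maximum are relative to the maximal response to cyclothiazide, n ≥ 3.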

[7] = Plasma protein binding in rat at 3 mg/kg, po; type: ADME, organism-based; parameters: dose 3 mg/kg, route oral; details: read-out: PPB (converted)
[8] = AUC ( 0 to t) in rat at 3 mg/kg, po; type: ADME, organism-based, Plasma; parameters: dose 3 mg/kg, route oral; details: plasma
[9] = Kinetic solubility of the compound in phosphate buffered saline of pH 7.4; type: physicochemical
In short: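 Kinetic solubility: 10 mM DMSO stock, 5 μL diluted to 100 μL with pH 7.4 phosphate-buffered saline, equilibrated 1 h at room temperature, filtered, filtrate quantified by calibrated flow-injection chemiluminescent nitrogen detection.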

in vivo = details: rat, brain and blood, po, 3 mg/kg
[10] = Cmax in rat at 3 mg/kg, po; type: ADME, organism-based; parameters: dose 3 mg/kg, route oral; details: in vivo
[11] = Blood Clearance in rat at 3 mg/kg, po; type: ADME, organism-based; parameters: dose 3 mg/kg, route oral; details: whole blood; in short: as §1
[12] = Distribution coefficient, log D of the compound at pH 7.4; type: physicochemical; details: octanol/water
Cytochrome P450 1A2 = target: T2, Cytochrome P450 1A2 (Homo sapiens, UniProt P05177); experiment: Inhibition of human CYP1A2 by fluorescence assay; type: ADME
T2 sequence (P05177 whole entry): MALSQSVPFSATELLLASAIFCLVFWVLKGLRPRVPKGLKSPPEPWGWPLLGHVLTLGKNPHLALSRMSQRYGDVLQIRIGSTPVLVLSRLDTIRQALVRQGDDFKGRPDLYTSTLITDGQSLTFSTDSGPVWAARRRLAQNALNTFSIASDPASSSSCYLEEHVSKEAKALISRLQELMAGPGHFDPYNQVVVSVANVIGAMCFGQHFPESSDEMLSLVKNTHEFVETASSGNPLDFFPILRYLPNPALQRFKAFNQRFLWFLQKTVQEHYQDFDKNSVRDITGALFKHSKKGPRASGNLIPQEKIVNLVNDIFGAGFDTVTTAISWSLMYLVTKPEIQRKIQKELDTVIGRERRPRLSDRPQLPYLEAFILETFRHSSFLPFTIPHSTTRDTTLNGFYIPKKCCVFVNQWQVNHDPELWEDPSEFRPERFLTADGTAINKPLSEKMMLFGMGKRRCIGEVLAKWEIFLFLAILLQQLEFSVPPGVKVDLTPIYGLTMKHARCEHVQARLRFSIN
In short: (§2)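 Recombinant human CYP bactosomes (0.1 mg/mL) in 50 mM potassium phosphate pH 7.4, preincubated 10 min at 37 °C with test compound (0.1-10 μM, 7 concentrations) and fluorogenic substrate. Substrates: ethoxyresorufin 0.5 μM (1A2), FCA 50 μM (2C9), BMC 10 μM (2C19), MMC 10 μM (2D6), DEF 1 μM or 7-BQ 25 μM (3A4). Reaction started with NADPH regenerating system; metabolite formation read over 10 min. IC50 from percent of control rate; miconazole control; triplicate.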

Cytochrome P450 2D6 = Cytochrome P450 2D6 (Homo sapiens, UniProt P10635); experiment: Inhibition of human CYP2D6 by fluorescence assay; type: ADME; in short: as §2
Chain of Cytochrome P450 2D6 (P10635 whole entry): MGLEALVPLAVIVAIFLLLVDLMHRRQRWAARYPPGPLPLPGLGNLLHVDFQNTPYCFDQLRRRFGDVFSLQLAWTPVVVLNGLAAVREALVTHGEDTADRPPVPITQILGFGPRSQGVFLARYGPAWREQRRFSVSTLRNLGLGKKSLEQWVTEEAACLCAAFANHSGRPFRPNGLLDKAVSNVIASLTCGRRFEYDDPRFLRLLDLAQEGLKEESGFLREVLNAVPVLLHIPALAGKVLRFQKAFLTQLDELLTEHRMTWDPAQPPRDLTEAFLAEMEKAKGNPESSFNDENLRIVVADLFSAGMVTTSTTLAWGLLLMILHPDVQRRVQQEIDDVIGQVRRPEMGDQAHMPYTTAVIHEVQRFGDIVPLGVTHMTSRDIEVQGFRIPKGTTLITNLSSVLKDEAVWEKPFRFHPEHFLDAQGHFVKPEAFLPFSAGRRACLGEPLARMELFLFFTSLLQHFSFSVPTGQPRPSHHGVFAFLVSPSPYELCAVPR

Cytochrome P450 3A4 = Cytochrome P450 3A4 (Homo sapiens, UniProt P08684); experiment: Inhibition of human CYP3A4 by fluorescence assay; type: ADME; in short: as §2
Chain of Cytochrome P450 3A4 (P08684 whole entry): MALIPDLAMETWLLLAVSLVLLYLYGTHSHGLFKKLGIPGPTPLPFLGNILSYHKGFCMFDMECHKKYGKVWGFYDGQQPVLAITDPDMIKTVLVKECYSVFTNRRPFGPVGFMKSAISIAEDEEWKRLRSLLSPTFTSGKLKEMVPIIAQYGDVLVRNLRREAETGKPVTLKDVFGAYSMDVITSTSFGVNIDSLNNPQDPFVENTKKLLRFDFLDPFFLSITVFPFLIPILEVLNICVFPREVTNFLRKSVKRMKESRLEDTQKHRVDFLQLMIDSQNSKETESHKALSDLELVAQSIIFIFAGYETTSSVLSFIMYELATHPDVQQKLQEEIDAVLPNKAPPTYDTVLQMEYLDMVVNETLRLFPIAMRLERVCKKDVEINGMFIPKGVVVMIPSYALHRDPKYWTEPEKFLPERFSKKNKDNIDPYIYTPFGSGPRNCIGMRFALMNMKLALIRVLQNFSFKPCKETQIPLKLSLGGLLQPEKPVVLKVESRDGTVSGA

[13] = AUC (0 to t) in rat blood at 3 mg/kg, po; type: ADME, organism-based; parameters: dose 3 mg/kg, route oral; details: whole blood
Cytochrome P450 2C9 = Cytochrome P450 2C9 (Homo sapiens, UniProt P11712); experiment: Inhibition of human CYP2C9 by fluorescence assay; type: ADME; in short: as §2
Chain of Cytochrome P450 2C9 (P11712 whole entry): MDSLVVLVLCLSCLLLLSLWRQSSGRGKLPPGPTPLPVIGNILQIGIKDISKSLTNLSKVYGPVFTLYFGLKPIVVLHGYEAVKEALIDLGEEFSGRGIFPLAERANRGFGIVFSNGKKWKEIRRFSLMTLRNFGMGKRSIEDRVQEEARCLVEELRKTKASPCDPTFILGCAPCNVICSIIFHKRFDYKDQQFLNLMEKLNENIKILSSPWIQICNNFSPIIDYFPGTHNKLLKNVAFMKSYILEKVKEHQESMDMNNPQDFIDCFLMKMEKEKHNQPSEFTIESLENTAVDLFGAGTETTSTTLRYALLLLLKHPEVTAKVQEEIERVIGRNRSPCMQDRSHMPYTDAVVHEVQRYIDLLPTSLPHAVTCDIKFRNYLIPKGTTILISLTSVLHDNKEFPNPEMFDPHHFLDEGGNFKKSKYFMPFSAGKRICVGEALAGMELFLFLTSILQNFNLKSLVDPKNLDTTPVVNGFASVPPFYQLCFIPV

[14] = Cmax in rat blood at 3 mg/kg, po; type: ADME, organism-based; parameters: dose 3 mg/kg, route oral; details: whole blood
Cytochrome P450 2C19 = Cytochrome P450 2C19 (Homo sapiens, UniProt P33261); experiment: Inhibition of human CYP2C19 by fluorescence assay; type: ADME; in short: as §2
Chain of Cytochrome P450 2C19 (P33261 whole entry): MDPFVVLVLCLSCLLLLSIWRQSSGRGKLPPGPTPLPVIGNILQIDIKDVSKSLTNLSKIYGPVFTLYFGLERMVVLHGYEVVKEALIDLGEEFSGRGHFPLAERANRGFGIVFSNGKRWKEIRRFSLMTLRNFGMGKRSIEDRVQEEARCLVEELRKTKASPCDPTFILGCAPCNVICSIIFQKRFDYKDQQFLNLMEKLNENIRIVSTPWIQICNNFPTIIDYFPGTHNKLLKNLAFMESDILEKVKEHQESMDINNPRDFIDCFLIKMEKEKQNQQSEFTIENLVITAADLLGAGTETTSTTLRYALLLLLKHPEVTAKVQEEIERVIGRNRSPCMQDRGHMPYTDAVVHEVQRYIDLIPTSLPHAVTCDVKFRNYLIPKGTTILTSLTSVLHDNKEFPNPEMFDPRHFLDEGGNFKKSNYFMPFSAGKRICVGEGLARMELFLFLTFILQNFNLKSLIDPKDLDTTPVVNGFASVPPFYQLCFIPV

Row | Compound | logD [1] | Papp [3] [nm/s] | pIC50 [4] | Brain tissue binding (% bound) (Brain) [%] | Activity (Glutamate receptor 2 [5]) [%] | pEC50 (Glutamate receptor 2 [6]) | fraction unbound [7] | solubility kinetic [9] [mg/mL] | pIC50 (Cytochrome P450 1A2) | pIC50 (Cytochrome P450 2D6) | pIC50 (Cytochrome P450 3A4) | pIC50 (Cytochrome P450 2C9) | pIC50 (Cytochrome P450 2C19) | further results
1 | CN1CCc2c(C(F)(F)F)nn(-c3ccc(CN4CCCC4=O)cc3)c2C1 |  | 430 |  | 63 | 102 | 4.40 | 0.142 | 0.093 (≈ 246 µM) | < 5.00 | < 5.00 | < 5.00 | < 5.00 | < 5.00 | CL/F [11]: 1.32 L/h/kg; logD [12]: 2; AUC(0-t) [13]: 0.294 µg·h/mL; Cmax [14]: 0.131 µg/mL
2 | O=C(C(F)c1ccc(-n2nc(C(F)(F)F)c3c2CCCC3)cc1)N1CCCC1 (configuration not stated) | 3.4 |  | < 5.00 |  | 98 | 4.50 |  | 0.124 (≈ 314 µM) |  |  |  |  |  | 
3 | O=C(c1ccc(-n2nc(C(F)(F)F)c3c2COCC3)cc1)N1CCCC1 |  | 490 |  | 95.5 | 75 | 4.00 | 0.067 | 0.104 (≈ 285 µM) | < 5.00 | < 5.00 | < 5.00 | < 5.00 | < 5.00 | CL/F [11]: 0.78 L/h/kg; logD [12]: 2.6; AUC(0-t) [13]: 0.733 µg·h/mL; Cmax [14]: 0.225 µg/mL
4 | CC(=O)Cc1ccc(-n2nc(C(F)(F)F)c3c2CCCC3)cc1 | 3 |  | ≥ 6.00 |  | 111 | 5.40 |  | 0.044 (≈ 137 µM) | ≥ 6.00 | ≥ 6.00 | ≥ 6.00 | ≥ 6.00 | 5.70 | 
5 | O=C(Cc1ccc(-n2nc(C(F)(F)F)c3c2CCCC3)cc1)NC1CCCC1 |  |  |  |  | 100 | 4.20 |  |  |  | 5.10 | 6.15 | 6.70 |  | 

Continued, in another order:

Row | logD [1] | Papp [3] [nm/s] | pIC50 [4] | Brain tissue binding (% bound) (Brain) [%] | Activity (Glutamate receptor 2 [5]) [%] | pEC50 (Glutamate receptor 2 [6]) | fraction unbound [7] | solubility kinetic [9] [mg/mL] | pIC50 (Cytochrome P450 1A2) | pIC50 (Cytochrome P450 2D6) | pIC50 (Cytochrome P450 3A4) | pIC50 (Cytochrome P450 2C9) | pIC50 (Cytochrome P450 2C19) | Compound | further results
6 | 3.3 | 400 | < 5.00 | 99.5 | 118 | 5.00 | 0.032 | 0.012 (≈ 30 µM) |  |  |  |  |  | O=S1(=O)CCCN1Cc1ccc(-n2nc(C(F)(F)F)c3c2CCCC3)cc1 | CL/F [2]: 2.46 L/h/kg; AUC(0-t) [8]: 0.364 µg·h/mL; Kp (in vivo): 2.5; Cmax [10]: 0.136 µg/mL
7 | 3.3 |  | < 5.00 |  | 102 | 4.70 |  | 0.015 (≈ 38.7 µM) |  |  |  |  |  | CN(Cc1ccc(-n2nc(C(F)(F)F)c3c2CCCC3)cc1)S(C)(=O)=O | 
8 | 2.8 |  | < 5.00 |  | 79 | 5.00 |  | 0.011 (≈ 27.4 µM) |  |  |  |  |  | CC(C)S(=O)(=O)NCc1ccc(-n2nc(C(F)(F)F)c3c2CCCC3)cc1 | 
